Measured values from paper PMC8738139 (Neuron, 2021).

Target: CNGA1 (Homo sapiens, UniProt P29973+Q14028)
Test: cryo-EM structures
Assay type: cell-based
Summary of the method: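 HEK293 cells co-transfected with human CNGA1/B1 and a GFP marker, then trypsinised and re-plated 48 h later. Whole-cell currents recorded at 100 mV. Pipette: 140 mM KCl, 5 mM EGTA, 10 mM HEPES pH 7.4, 1 mM cGMP. Bath: 140 mM NaCl, 4 mM KCl, 1 mM EGTA, 10 mM HEPES pH 7.4 plus varied test compound. Ki from Hill fit; mean ± SEM, n=5.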

CNGA1, sequence (P29973 141-686): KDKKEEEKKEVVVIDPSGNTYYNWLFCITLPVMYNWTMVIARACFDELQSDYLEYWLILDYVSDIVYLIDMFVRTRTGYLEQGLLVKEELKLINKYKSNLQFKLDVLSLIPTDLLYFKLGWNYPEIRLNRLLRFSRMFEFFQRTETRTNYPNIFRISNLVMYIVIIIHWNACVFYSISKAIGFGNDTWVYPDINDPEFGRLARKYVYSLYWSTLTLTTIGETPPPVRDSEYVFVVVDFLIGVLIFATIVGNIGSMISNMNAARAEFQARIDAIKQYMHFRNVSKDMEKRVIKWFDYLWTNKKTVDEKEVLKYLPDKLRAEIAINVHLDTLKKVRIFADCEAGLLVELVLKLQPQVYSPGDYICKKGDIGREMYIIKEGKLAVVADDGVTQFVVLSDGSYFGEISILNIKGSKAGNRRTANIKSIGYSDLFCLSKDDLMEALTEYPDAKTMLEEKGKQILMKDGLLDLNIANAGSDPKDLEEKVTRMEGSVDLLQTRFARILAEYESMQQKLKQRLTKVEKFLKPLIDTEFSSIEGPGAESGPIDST
CNGA1, sequence (Q14028 456-1251): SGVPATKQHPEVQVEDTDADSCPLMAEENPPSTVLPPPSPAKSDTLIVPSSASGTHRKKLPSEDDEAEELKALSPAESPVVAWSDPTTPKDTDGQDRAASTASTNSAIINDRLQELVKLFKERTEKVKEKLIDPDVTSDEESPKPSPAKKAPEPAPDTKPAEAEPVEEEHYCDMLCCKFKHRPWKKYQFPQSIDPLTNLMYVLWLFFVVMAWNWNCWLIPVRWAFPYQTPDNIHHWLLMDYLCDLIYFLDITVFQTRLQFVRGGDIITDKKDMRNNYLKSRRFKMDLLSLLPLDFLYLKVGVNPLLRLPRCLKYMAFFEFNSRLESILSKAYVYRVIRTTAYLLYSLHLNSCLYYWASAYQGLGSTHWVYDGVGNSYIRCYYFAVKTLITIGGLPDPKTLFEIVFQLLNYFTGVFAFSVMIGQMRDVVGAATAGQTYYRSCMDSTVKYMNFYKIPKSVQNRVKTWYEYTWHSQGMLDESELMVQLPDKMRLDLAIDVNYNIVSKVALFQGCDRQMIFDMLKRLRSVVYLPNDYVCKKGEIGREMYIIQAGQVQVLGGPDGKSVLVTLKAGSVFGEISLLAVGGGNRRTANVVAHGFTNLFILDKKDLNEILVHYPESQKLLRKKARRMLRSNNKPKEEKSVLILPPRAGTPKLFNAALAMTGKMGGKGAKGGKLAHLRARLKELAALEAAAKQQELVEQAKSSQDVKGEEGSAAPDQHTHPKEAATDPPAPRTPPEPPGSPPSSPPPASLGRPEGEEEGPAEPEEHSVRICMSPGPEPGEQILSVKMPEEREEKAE

Ki: 3.68 ± 0.13 µM
Compound: COc1ccc([C@H]2Sc3ccccc3N(CCN(C)C)C(=O)[C@H]2OC(C)=O)cc1 [L-cis-Diltiazem]
